Experimental data taken from ChEMBL document CHEMBL1131482 (J Med Chem, 1998).
Active and inactive are the calls of the source.

What was measured:
[1] = organism: Mus musculus; assay: Analgesic efficacy is expressed as percentage of that morphine, done on mouse.; type: functional
[2] = test system: Mus musculus; assay: Licking latency was measured before treatment (at dose=3 mg/kg) by using mouse hot plate test; type: functional
How it was run: (§1)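 Male Swiss-Webster mice (22-28 g), 23 ± 1 °C, 12-h light/dark cycle. Hot plate at 52.5 ± 0.1 °C. Mice with pre-drug licking latency below 12 s or over 18 s were rejected. Cutoff 45 s. Compound given sc; latency read before dosing and at 15, 30 and 45 min. 5-12 mice per test.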

[3] = test system: Mus musculus; assay: MNTD:Maximal nontoxic dose of the compound, done on mouse; sc; type: functional
How it was run: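 Male Swiss-Webster mice dosed sc. The value is the highest dose causing no visible behavioural change (tremors, convulsions, hypomotility etc.), so that treated mice could not be told apart from untreated ones. Behaviour was scored by the Irwin method in groups of at least 10 animals.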

[4] = test system: Mus musculus; assay: Licking latency was measured after 30 min treatment (at dose=10 mg/kg) by using mouse hot plate test; type: functional
How it was run: (§2)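 Male Swiss-Webster mice (22-28 g), 23 ± 1 °C, 12-h light/dark cycle, food and water ad libitum. Hot plate at 52.5 ± 0.1 °C with licking latency as read-out and 45 s cutoff. Mice with pre-drug latency below 12 or over 18 s were rejected. Compounds given sc, 5-12 mice per test. Significance was assessed by Dunnett's two-tailed test, P < 0.05.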

[5] = organism: Mus musculus; assay: Analgesic efficacy is expressed as percentage of that epibatidine, done on mouse.; type: functional
[6] = test system: Mus musculus; assay: Licking latency was measured after 15 min treatment (at dose=10 mg/kg) by using mouse hot plate test; type: functional; how it was run: as §2
[7] = test system: Mus musculus; assay: Licking latency was measured after 30 min treatment (at dose=3 mg/kg) by using mouse hot plate test; type: functional; how it was run: as §2
[8] = test system: Mus musculus; assay: Licking latency was measured after 45 min treatment (at dose=10 mg/kg) by using mouse hot plate test; type: functional; how it was run: as §2
[9] = test system: Mus musculus; assay: MAD: minimal dose able to induce a statistically significant increase of the pain threshold, done on mouse; sc; type: functional
How it was run: (§3)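 Mouse hot plate test (52.5 ± 0.1 °C, 45 s cutoff) after sc dosing, in male Swiss-Webster mice. The value is the lowest dose giving a statistically significant rise in pain threshold. Dunnett's two-tailed test compared treated mice at maximum reaction time with pretest time, P < 0.05.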

[10] = test system: Mus musculus; assay: Licking latency was measured after 15 min treatment (at dose=3 mg/kg) by using mouse hot plate test; type: functional; how it was run: as §2
[11] = test system: Mus musculus; assay: Licking latency was measured after 45 min treatment (at dose=3 mg/kg) by using mouse hot plate test; type: functional; how it was run: as §2
[12] = test system: Mus musculus; assay: Licking latency was measured before treatment (at dose=10 mg/kg) by using mouse hot plate test; type: functional; how it was run: as §2
[13] = test system: Mus musculus; assay: MAD: minimal dose able to induce a statistically significant increase of the pain threshold, done on mouse; sc; IA = inactive; type: functional, organism-based; how it was run: as §3
[14] = test system: Mus musculus; assay: Licking latency was measured after 30 min treatment (at dose=50 mg/kg) by using mouse hot plate test; type: functional; how it was run: as §2
[15] = test system: Mus musculus; assay: Licking latency was measured after 45 min treatment (at dose=50 mg/kg) by using mouse hot plate test; type: functional; how it was run: as §2
[16] = test system: Mus musculus; assay: Licking latency was measured before treatment (at dose=50 mg/kg) by using mouse hot plate test; type: functional; how it was run: as §1
[17] = test system: Mus musculus; assay: Licking latency was measured after 15 min treatment (at dose=50 mg/kg) by using mouse hot plate test; type: functional; how it was run: as §2
[18] = test system: Mus musculus; assay: Licking latency was measured after 30 min treatment (at dose=5 mg/kg) by using mouse hot plate test; type: functional; how it was run: as §2
[19] = test system: Mus musculus; assay: Licking latency was measured before treatment (at dose=5 mg/kg) by using mouse hot plate test; type: functional; how it was run: as §1
[20] = test system: Mus musculus; assay: Licking latency was measured after 45 min treatment (at dose=5 mg/kg) by using mouse hot plate test; type: functional; how it was run: as §2
[21] = test system: Mus musculus; assay: 15.5 Licking latency was measured after 15 min treatment (at dose=5 mg/kg) by using mouse hot plate test; type: functional; how it was run: as §2
[22] = test system: Mus musculus; assay: Licking latency was measured after 30 min treatment (at dose=25 mg/kg) by using mouse hot plate test (*P<0.01); type: functional; how it was run: as §2
[23] = test system: Mus musculus; assay: Licking latency was measured after 30 min treatment (at dose=15 mg/kg) by using mouse hot plate test (*P<0.01); type: functional; how it was run: as §2
[24] = test system: Mus musculus; assay: Licking latency was measured before treatment (at dose=25 mg/kg) by using mouse hot plate test; type: functional; how it was run: as §2
[25] = test system: Mus musculus; assay: Licking latency was measured after 15 min treatment (at dose=15 mg/kg) by using mouse hot plate test (*P<0.01); type: functional; how it was run: as §2
[26] = test system: Mus musculus; assay: Licking latency was measured before treatment (at dose=15 mg/kg) by using mouse hot plate test; type: functional; how it was run: as §2
[27] = test system: Mus musculus; assay: Licking latency was measured after 45 min treatment (at dose=25 mg/kg) by using mouse hot plate test (*P<0.01); type: functional; how it was run: as §2
[28] = test system: Mus musculus; assay: Licking latency was measured after 45 min treatment (at dose=15 mg/kg) by using mouse hot plate test (*P<0.01); type: functional; how it was run: as §2
[29] = test system: Mus musculus; assay: Licking latency was measured after 15 min treatment (at dose=25 mg/kg) by using mouse hot plate test (*P<0.01); type: functional; how it was run: as §2
[30] = test system: Mus musculus; assay: Licking latency was measured after 15 min treatment (at dose=25 mg/kg) by using mouse hot plate test; type: functional; how it was run: as §2
[31] = test system: Mus musculus; assay: Licking latency was measured after 45 min treatment (at dose=25 mg/kg) by using mouse hot plate test; type: functional; how it was run: as §2

Compound | Analgesic efficacy compared to morphine [1] [%] | MNTD [3] [mg/kg] | Licking latency [4] [s] | Analgesic efficacy compared to epibatidine [5] [%] | Licking latency [6] [s] | Licking latency [8] [s] | MAD [9] [mg/kg] | Licking latency [12] [s] | MAD [13] | Licking latency [14] [s] | Licking latency [15] [s] | Licking latency [16] [s] | Licking latency [17] [s] | Licking latency [22] [s] | Licking latency [24] [s] | further results
Clc1nccc(N2CC3CCC(C2)N3)n1 | 82 | 15 | 26 | 99 | 31.1 | 24.3 | 3 | 15.3 |  |  |  |  |  |  |  | Licking latency [2]: 14.5 s; Licking latency [7]: 17.4 s; Licking latency [10]: 21.3 s; Licking latency [11]: 16.2 s
Clc1ccc(N2C3CCC2CN(Cc2ccccc2)C3)nn1 |  | >50 |  |  |  |  |  |  | inactive | 15.3 | 17.6 | 14.8 | 17.2 |  |  | 
Clc1cncc(N2CC3CCC(C2)N3)n1 | 57 | 15 | 22.5 | 70 | 24.6 | 22.3 | 5 | 13.6 |  |  |  |  |  |  |  | Licking latency [18]: 15.5 s; Licking latency [19]: 15.1 s; Licking latency [20]: 15.7 s; Licking latency [21]: 19.7 s
Clc1ccc(N2C3CCC2CNC3)nn1 | 107 | 30 | 15.4 | 130 | 17 | 17.4 | 15 | 12.2 |  |  |  |  |  | 34.8 | 15 | Licking latency [23]: 22.9 s; Licking latency [25]: 23.2 s; Licking latency [26]: 15.3 s; Licking latency [27]: 26.4 s; Licking latency [28]: 20.6 s; Licking latency [29]: 35.5 s
CCC(=O)N1CC2CCC(C1)N2c1ccc(Cl)nn1 |  | >50 | 16.7 |  | 16 | 16.1 |  | 15.8 | inactive | 13 | 14 | 14.6 | 17 |  |  | 
Clc1cc(N2CC3CCC(C2)N3)ncn1 | 127 | 30 | 19.7 | 156 | 22.2 | 19.6 | 10 | 13.6 |  |  |  |  |  | 38.5 | 14.9 | Licking latency [30]: 39.5 s; Licking latency [31]: 39.1 s
